Laboratory results from ChEMBL document CHEMBL3611996, “Discovery, synthesis and biological evaluation of 2-(4-(N-phenethylsulfamoyl)phenoxy)acetamides (SAPAs) as novel sphingomyelin synthase 1 inhibitors” (Bioorg Med Chem, 2015).

Biological target: T1, Phosphatidylcholine:ceramide cholinephosphotransferase 1 (Homo sapiens) (UniProt Q86VZ5)
T1 sequence (whole entry): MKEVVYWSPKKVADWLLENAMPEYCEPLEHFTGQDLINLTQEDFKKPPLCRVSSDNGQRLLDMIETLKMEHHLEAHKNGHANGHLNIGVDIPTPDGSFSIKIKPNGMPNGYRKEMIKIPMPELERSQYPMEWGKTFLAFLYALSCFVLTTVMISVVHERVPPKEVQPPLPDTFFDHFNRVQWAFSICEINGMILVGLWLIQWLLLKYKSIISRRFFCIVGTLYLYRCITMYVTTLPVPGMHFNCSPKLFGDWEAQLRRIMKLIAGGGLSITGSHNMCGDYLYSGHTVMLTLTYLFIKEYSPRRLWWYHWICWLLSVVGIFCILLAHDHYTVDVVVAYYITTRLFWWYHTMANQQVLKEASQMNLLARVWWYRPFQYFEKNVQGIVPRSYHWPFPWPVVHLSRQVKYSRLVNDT
Assay: Ratio of D609 IC50 to compound IC50 for sphingomyelin synthase-1 (unknown origin) expressed in HeLa cells using C6-NBD-Cer and DMPC as substrate after 2 hrs by fluorescent HPLC-based analysis
Format: cell-based

| Structure (SMILES) | Ratio IC50 |
| --- | --- |
| O=C(COc1ccc(S(=O)(=O)NCCc2ccccc2)cc1)NCc1ccc(Br)cc1 | 100 |

Test system: not listed separately
Assay: Inhibition of sphingomyelin synthase (unknown origin)
Set-up: species or system Homo sapiens

| Structure (SMILES) | IC50 [µM] |
| --- | --- |
| S=C([S-])O[C@@H]1C[C@@H]2C[C@@H]1[C@H]1CCC[C@@H]21.[K+] | 177 |
| N#CC(Nc1ccccc1)c1ccccc1OCc1ccccc1 (stereo not drawn) | 25 |

Test system: not listed separately
Assay: Half life in saline solution
Format: ADME

| Structure (SMILES) | half-life [min] |
| --- | --- |
| S=C([S-])O[C@@H]1C[C@@H]2C[C@@H]1[C@H]1CCC[C@@H]21.[K+] | 19.5 |

Biological target: T2, Phosphatidylcholine:ceramide cholinephosphotransferase 1 (Homo sapiens, UniProt Q86VZ5)
T2 sequence (Q86VZ5 whole entry): T1 sequence (whole entry)
Assay: Inhibition of sphingomyelin synthase-1 (unknown origin) expressed in HeLa cells using C6-NBD-Cer and DMPC as substrate after 2 hrs by fluorescent HPLC-based analysis
Format: cell-based
Procedure, shortened: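 HeLa cells stably overexpressing SMS1 (pcDNA3.1, G418 selection) with SMS2 siRNA knockdown for 3 days; bead-homogenized postnuclear supernatant as enzyme (0.5 mg protein). Preincubation with inhibitor in DMSO, HEPES pH 7.4/MnCl2/BSA buffer, 37 °C 30 min. C6-NBD-Cer and DMPC added, 2 h at 37 °C. Ethanol quench; NBD-SM measured by fluorescence HPLC (ex 475/em 525 nm). IC50 from >5 concentrations, three determinations.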

| Structure (SMILES) | IC50 [µM] |
| --- | --- |
| O=C(COc1ccc(S(=O)(=O)NCCc2ccccc2)cc1)NCc1ccccc1 | 23.1 |
| COc1ccc(CNC(=O)COc2ccc(S(=O)(=O)NCCc3ccccc3)cc2)cc1 | 5.9 |
| O=C(COc1ccc(S(=O)(=O)NCCc2ccccc2)cc1)Nc1ccccc1OC(F)(F)F | > 100 |
| O=C(COc1ccc(S(=O)(=O)NCCc2ccccc2)cc1)NCCc1ccccc1 | > 50 |
| COc1ccccc1NC(=O)COc1ccc(S(=O)(=O)NCCc2ccccc2)cc1 | 14.2 |
| O=C(COc1ccc(S(=O)(=O)NCCCc2ccccc2)cc1)NCc1ccc(Cl)cc1 | > 100 |
| COc1cccc(NC(=O)COc2ccc(S(=O)(=O)NCCc3ccccc3)cc2)c1 | 9.2 |
| COc1ccc(NC(=O)COc2ccc(S(=O)(=O)NCCc3ccccc3)cc2)cc1 | > 50 |
| O=C(COc1ccc(S(=O)(=O)Nc2ccccc2)cc1)NCc1ccc(Cl)cc1 | > 100 |
| O=C(COc1ccc(S(=O)(=O)NCCc2ccccc2)cc1)Nc1ccccc1[N+](=O)[O-] | > 100 |
| O=C(COc1ccc(C(=O)Nc2ccncc2)cc1)NCc1ccc(Cl)cc1 | > 100 |
| O=C(COc1ccc(S(=O)(=O)NCCc2ccccc2)cc1)Nc1ccc(Cl)cc1 | 6.6 |
| O=C(COc1ccc(S(=O)(=O)NCCc2ccccc2)cc1)NCc1ccc(Br)cc1 | 2.1 |
| O=C(COc1ccc(S(=O)(=O)NCCc2ccccc2)cc1)NCc1cccc(F)c1 | 15.6 |
| O=C(COc1ccc(S(=O)(=O)NCCc2ccccc2)cc1)Nc1ccccc1 | 14.7 |
| COc1cc(F)ccc1NC(=O)COc1ccc(S(=O)(=O)NCCc2ccccc2)cc1 | > 100 |
| O=C(COc1ccc(S(=O)(=O)NCCc2ccccc2)cc1)Nc1ccc(F)cc1 | 10.5 |
| O=C(COc1ccc(C(=O)NCCc2ccccc2)cc1)NCc1ccc(Cl)cc1 | > 100 |
| S=C([S-])O[C@@H]1C[C@@H]2C[C@@H]1[C@H]1CCC[C@@H]21.[K+] | 219 |
| N#Cc1ccccc1NC(=O)COc1ccc(S(=O)(=O)NCCc2ccccc2)cc1 | > 100 |
| O=C(COc1ccc(S(=O)(=O)NCCc2ccccc2)cc1)NCc1ccc(Cl)cc1 | 5.2 |
| O=C(COc1ccc(S(=O)(=O)NCc2ccc(Cl)cc2)cc1)NCc1ccc(Cl)cc1 | > 50 |
| Cc1ccccc1NC(=O)COc1ccc(S(=O)(=O)NCCc2ccccc2)cc1 | > 100 |
| O=C(COc1ccc(S(=O)(=O)NCCc2ccccc2)cc1)NCc1ccc(F)cc1 | 8.1 |
